Source: ChEMBL document CHEMBL1124339, “Conformationally restricted analogues of atriopeptin(103-125)amide” (J Med Chem, 1989)
Positions of bridges follow the written chain, without caps; N, C: chain ends. Non-standard residues stand in square brackets, D forms with d. Residues, ends and D or L forms follow the SMILES beside them. hCys = N[C@@H](CCS)C(=O)O

Experiments:
Oryctolagus cuniculus [1] = species on record: Oryctolagus cuniculus; experiment: Effective concentration in vasorelaxation assay; 0.05-0.3 uM; type: functional
Oryctolagus cuniculus [2] = species on record: Oryctolagus cuniculus; experiment: Relative potency for vasorelaxant activity of the compound; type: functional
[3] = system: Atrial natriuretic peptide receptor 3 (Oryctolagus cuniculus); experiment: Relative binding potency towards non-vasorelaxant binding site compared to AP(103-126)
Oryctolagus cuniculus [4] = species on record: Oryctolagus cuniculus; experiment: Relative binding potency towards vasorelaxant binding site compared to AP(103-126)
Outline: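 Varied unlabeled peptide concentrations; started by adding membranes; 30 min at 25 °C. Filtration with ice-cold buffer, then gamma counting. Nonspecific binding measured with 10^-6 M unlabeled reference peptide. Specific binding fitted by nonlinear least squares.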

Oryctolagus cuniculus [5] = species on record: Oryctolagus cuniculus; experiment: Effective concentration in vasorelaxant assay; 0.05-0.3 uM; type: functional
[6] = Vasorelaxant activity in norepinephrine-contracted rabbit aortic rings, compared to AP(103-126); type: functional, Oryctolagus cuniculus, Aorta

Structure (SMILES) | Relative potency [3] | Relative potency (Oryctolagus cuniculus [4]) | further results
CC[C@H](C)[C@@H]1NC(=O)[C@H](CCCN=C(N)N)NC(=O)[C@H](CC(=O)O)NC(=O)[C@H]([C@@H](C)CC)NC(=O)[C@H](CCCN=C(N)N)NC(=O)CNC(=O)CNC(=O)[C@H](Cc2ccccc2)NC(=O)[C@@H](NC(=O)[C@H](CO)NC(=O)[C@@H](N)CO)CSSC[C@@H](C(=O)N[C@@H](CC(N)=O)C(=O)N[C@@H](CO)C(=O)N[C@@H](Cc2ccccc2)C(=O)N[C@@H](CCCN=C(N)N)C(=O)N[C@@H](Cc2ccc(O)cc2)C(=O)O)NC(=O)CNC(=O)[C@H](CC(C)C)NC(=O)CNC(=O)[C@H](CO)NC(=O)[C@H](CCC(N)=O)NC(=O)[C@H](C)NC(=O)CNC1=O | – | – | EC50 (Oryctolagus cuniculus [1]): 50 nM; EC50 (Oryctolagus cuniculus [2]): 2.3 nM
CC[C@H](C)[C@@H]1NC(=O)[C@H](CCCN=C(N)N)NC(=O)[C@H](CC(=O)O)NC(=O)[C@H]([C@@H](C)CC)NC(=O)[C@H](CCCN=C(N)N)NC(=O)CNC(=O)CNC(=O)[C@H](Cc2ccccc2)NC(=O)[C@@H](NC(=O)[C@H](CO)NC(=O)[C@@H](N)CO)CSSC[C@@H](C(=O)N[C@@H](CC(N)=O)C(=O)N[C@@H](CO)C(=O)N[C@@H](Cc2ccccc2)C(=O)N[C@@H](CCCN=C(N)N)C(N)=O)NC(=O)CNC(=O)[C@H](CC(C)C)NC(=O)CNC(=O)[C@H](CO)NC(=O)[C@H](CCC(N)=O)NC(=O)[C@H](C)NC(=O)CNC1=O | – | – | EC50 (Oryctolagus cuniculus [5]): 50 nM
CC[C@H](C)[C@@H]1NC(=O)[C@H](CCCN=C(N)N)NC(=O)[C@H](CC(=O)O)NC(=O)[C@H]([C@@H](C)CC)NC(=O)[C@H](CCCN=C(N)N)NC(=O)[C@@H](CCS)NC(=O)CNC(=O)[C@H](Cc2ccccc2)NC(=O)[C@@H](NC(=O)[C@H](CO)NC(=O)[C@@H](N)CO)CSSC[C@@H](C(=O)N[C@@H](CC(N)=O)C(=O)N[C@@H](CO)C(=O)N[C@@H](Cc2ccccc2)C(=O)N[C@@H](CCCN=C(N)N)C(N)=O)NC(=O)CNC(=O)[C@H](CC(C)C)NC(=O)CNC(=O)[C@@H](CCS)NC(=O)[C@H](CCC(N)=O)NC(=O)[C@H](C)NC(=O)CNC1=O | 2.8 | 0.071 | –
CC[C@H](C)[C@H]1NC(=O)[C@H](CCCN=C(N)N)NC(=O)[C@H](CC(=O)O)NC(=O)[C@@H]([C@@H](C)CC)NC(=O)[C@H](CCCN=C(N)N)NC(=O)[C@H](CSCNC(C)=O)NC(=O)CNC(=O)[C@@H](Cc2ccccc2)NC(=O)[C@H](NC(=O)[C@H](CO)NC(=O)[C@@H](N)CO)CSSC[C@H](C(=O)N[C@@H](CC(N)=O)C(=O)N[C@@H](CO)C(=O)N[C@@H](Cc2ccccc2)C(=O)N[C@@H](CCCN=C(N)N)C(N)=O)NC(=O)CNC(=O)[C@@H](CC(C)C)NC(=O)CNC(=O)[C@H](CSCNC(C)=O)NC(=O)[C@H](CCC(N)=O)NC(=O)[C@@H](C)NC(=O)CNC1=O | 0.48 | 0.48 | –
CC[C@H](C)[C@H]1NC(=O)[C@H](CCCN=C(N)N)NC(=O)[C@H](CC(=O)O)NC(=O)[C@@H]([C@@H](C)CC)NC(=O)[C@H](CCCN=C(N)N)NC(=O)CNC(=O)CNC(=O)[C@@H](Cc2ccccc2)NC(=O)[C@H](NC(=O)[C@H](CO)NC(=O)[C@@H](N)CO)CSSC[C@H](C(=O)N[C@@H](CC(N)=O)C(=O)N[C@@H](CO)C(=O)N[C@@H](Cc2ccccc2)C(=O)N[C@@H](CCCN=C(N)N)C(N)=O)NC(=O)CNC(=O)[C@@H](CC(C)C)NC(=O)CNC(=O)[C@@H](CO)NC(=O)[C@H](CCC(N)=O)NC(=O)[C@@H](C)NC(=O)CNC1=O | 3.2 | 3.2 | –
CC[C@H](C)[C@H](NC(=O)[C@H](CC/N=C(/N)NO)NC(=O)[C@H](CC(=O)O)NC(=O)[C@@H](NC(=O)[C@H](CCN=C(N)N)NC(=O)[C@H](CSCNC(C)=O)NC(=O)CNC(=O)[C@H](Cc1ccccc1)NC(=O)[C@H](CSCNC(C)=O)NC(=O)[C@H](CO)NC(=O)[C@@H](N)CO)[C@@H](C)CC)C(=O)NCC(=O)N[C@@H](C)C(=O)N[C@@H](CCC(N)=O)C(=O)C1SSC[C@@H](C(=O)N[C@@H](CC(N)=O)C(=O)CN[C@@H](CO)C(=O)N[C@@H](Cc2ccccc2)C(=O)N[C@@H](CCCN=C(N)N)C(N)=O)NC(=O)CNC(=O)[C@H](CC(C)C)NC(=O)CNC(=O)[C@H]1N (stereo in doubt; 9a) | – | – | Relative potency [6]: 0.028
CC[C@H](C)[C@@H]1NC(=O)[C@H](CCCN=C(N)N)NC(=O)[C@H](CC(=O)O)NC(=O)[C@H]([C@@H](C)CC)NC(=O)[C@H](CCCN=C(N)N)NC(=O)[C@@H]2CCSSC[C@H](NC(=O)[C@H](CCC(N)=O)NC(=O)[C@H](C)NC(=O)CNC1=O)C(=O)NCC(=O)N[C@@H](CC(C)C)C(=O)NCC(=O)N[C@H](C(=O)N[C@@H](CC(N)=O)C(=O)N[C@@H](CO)C(=O)N[C@@H](Cc1ccccc1)C(=O)N[C@@H](CCCN=C(N)N)C(N)=O)CSSC[C@H](NC(=O)[C@H](CO)NC(=O)[C@@H](N)CO)C(=O)N[C@@H](Cc1ccccc1)C(=O)NCC(=O)N2 (H-SSCFG[hCys]RIDRIGAQCGLGCNSFR-NH2; disulfide 3-19, 6-15) | – | – | Relative potency [6]: 0.049

The next lines start with results.

Relative potency [3] | Relative potency (Oryctolagus cuniculus [4]) | Structure (SMILES) | further results
2.2 | 0.0053 | CC[C@H](C)[C@H](NC(=O)[C@H](CC/N=C(/N)NO)NC(=O)[C@H](CC(=O)O)NC(=O)[C@@H](NC(=O)[C@H](CCN=C(N)N)NC(=O)[C@H](CSCNC(C)=O)NC(=O)CNC(=O)[C@H](Cc1ccccc1)NC(=O)[C@H](CSCNC(C)=O)NC(=O)[C@H](CO)NC(=O)[C@@H](N)CO)[C@@H](C)CC)C(=O)NCC(=O)N[C@@H](C)C(=O)N[C@@H](CCC(N)=O)C(=O)C1SSC[C@@H](C(=O)N[C@@H](CC(N)=O)C(=O)CN[C@@H](CO)C(=O)N[C@@H](Cc2ccccc2)C(=O)N[C@@H](CCCN=C(N)N)C(N)=O)NC(=O)CNC(=O)[C@H](CC(C)C)NC(=O)CNC(=O)[C@H]1N (stereo in doubt; 9b) | –
3.1 | 0.014 | CC[C@H](C)[C@@H]1NC(=O)[C@H](CCCN=C(N)N)NC(=O)[C@H](CC(=O)O)NC(=O)[C@H]([C@@H](C)CC)NC(=O)[C@H](CCCN=C(N)N)NC(=O)[C@@H](CSCNC(C)=O)NC(=O)CNC(=O)[C@H](Cc2ccccc2)NC(=O)[C@@H](NC(=O)[C@H](CO)NC(=O)[C@@H](N)CO)CSSC[C@@H](C(=O)NCC(=O)N[C@@H](CC(C)C)C(=O)NCC(=O)N[C@@H](CSCNC(C)=O)C(=O)N[C@@H](CC(N)=O)C(=O)N[C@@H](CO)C(=O)N[C@@H](Cc2ccccc2)C(=O)N[C@@H](CCCN=C(N)N)C(N)=O)NC(=O)[C@H](CCC(N)=O)NC(=O)[C@H](C)NC(=O)CNC1=O | –
4.3 | 4.3 | CC[C@H](C)[C@@H]1NC(=O)[C@H](CCCN=C(N)N)NC(=O)[C@H](CC(=O)O)NC(=O)[C@H]([C@@H](C)CC)NC(=O)[C@H](CCCN=C(N)N)NC(=O)[C@@H](CSCNC(C)=O)NC(=O)CNC(=O)[C@H](Cc2ccccc2)NC(=O)[C@@H](NC(=O)[C@H](CO)NC(=O)[C@@H](N)CO)CSSC[C@@H](C(=O)N[C@@H](CC(N)=O)C(=O)N[C@@H](CO)C(=O)N[C@@H](Cc2ccccc2)C(=O)N[C@@H](CCCN=C(N)N)C(N)=O)NC(=O)CNC(=O)[C@H](CC(C)C)NC(=O)CNC(=O)[C@H](CO)NC(=O)[C@H](CCC(N)=O)NC(=O)[C@H](C)NC(=O)CNC1=O | –
0.84 | 0.84 | CC[C@H](C)[C@@H]1NC(=O)[C@H](CCCN=C(N)N)NC(=O)[C@H](CC(=O)O)NC(=O)[C@H]([C@@H](C)CC)NC(=O)[C@H](CCCN=C(N)N)NC(=O)[C@@H](CCSCNC(C)=O)NC(=O)CNC(=O)[C@H](Cc2ccccc2)NC(=O)[C@@H](NC(=O)[C@H](CO)NC(=O)[C@@H](N)CO)CSSC[C@@H](C(=O)N[C@@H](CC(N)=O)C(=O)N[C@@H](CO)C(=O)N[C@@H](Cc2ccccc2)C(=O)N[C@@H](CCCN=C(N)N)C(N)=O)NC(=O)CNC(=O)[C@H](CC(C)C)NC(=O)CNC(=O)[C@@H](CCSCNC(C)=O)NC(=O)[C@H](CCC(N)=O)NC(=O)[C@H](C)NC(=O)CNC1=O | –
0.15 | 0.15 | CC[C@H](C)[C@@H]1NC(=O)[C@H](CCCN=C(N)N)NC(=O)[C@H](CC(=O)O)NC(=O)[C@H]([C@@H](C)CC)NC(=O)[C@H](CCCN=C(N)N)NC(=O)[C@@H](CCSCNC(C)=O)NC(=O)CNC(=O)[C@H](Cc2ccccc2)NC(=O)[C@H](NC(=O)[C@H](CO)NC(=O)[C@@H](N)CO)CSSC[C@H](C(=O)N[C@@H](CC(N)=O)C(=O)N[C@@H](CO)C(=O)N[C@@H](Cc2ccccc2)C(=O)N[C@@H](CCCN=C(N)N)C(N)=O)NC(=O)CNC(=O)[C@H](CC(C)C)NC(=O)CNC(=O)[C@H](CSCNC(C)=O)NC(=O)[C@H](CCC(N)=O)NC(=O)[C@H](C)NC(=O)CNC1=O | –
0.91 | 0.91 | CC[C@H](C)[C@H]1NC(=O)[C@H](CCCN=C(N)N)NC(=O)[C@H](CC(=O)O)NC(=O)[C@@H]([C@@H](C)CC)NC(=O)[C@H](CCCN=C(N)N)NC(=O)[C@@H](CSCNC(C)=O)NC(=O)CNC(=O)[C@@H](Cc2ccccc2)NC(=O)[C@H](NC(=O)[C@H](CO)NC(=O)[C@@H](N)CO)CSSC[C@H](C(=O)N[C@@H](CC(N)=O)C(=O)N[C@@H](CO)C(=O)N[C@@H](Cc2ccccc2)C(=O)N[C@@H](CCCN=C(N)N)C(N)=O)NC(=O)CNC(=O)[C@@H](CC(C)C)NC(=O)CNC(=O)[C@@H](CSCNC(C)=O)NC(=O)[C@H](CCC(N)=O)NC(=O)[C@@H](C)NC(=O)CNC1=O | –
